# Results of several laboratories.
# Protocols differ between the studies behind these lines.
# Target: Serine/threonine-protein kinase MARK1 (MARK1, Homo sapiens, UniProt Q9P0L2)
SMILES,read-out,action,method,concentration,endpoint,value
Cn1cc(-c2cccc(N3CCc4c(sc5c4CC(C)(C)C5)C3=O)c2CO)cc(Nc2ccncn2)c1=O,enzyme activity,inhibitor,,1 µM,inhibition,1%
Cc1nn(C)cc1-c1nc2c(N3CCN(Cc4ccc(Cl)cc4)CC3)c(Cl)cnc2[nH]1,binding,,competition with immobilised ligand,1 µM,remaining binding,78%
Cn1cc(-c2cc(F)cc(N3CCn4c(cc5c4CCCC5)C3=O)c2CO)cc(Nc2ccc(N3CCN(C4COC4)CC3)cn2)c1=O,enzyme activity,inhibitor,,0.1 µM,inhibition,10%
Nc1ncc(-c2nc(N3CCOCC3)nc(N3CCOCC3)n2)c(C(F)F)n1,binding,,competition with immobilised ligand,10 µM,remaining binding,88%
COc1cc(Nc2ncc(F)c(Nc3ccc4c(n3)NC(=O)C(C)(C)O4)n2)cc(OC)c1OC,binding,,competition with immobilised ligand,10 µM,inhibition,94%
N#CC1(c2ccccn2)CCN(Cc2cc(C(=O)O)c(=O)n3ccccc23)CC1,cell-free assay,,competition with immobilised ligand,1 µM,remaining binding,94%
C#Cc1n[nH]c2c(-c3cn([C@@H](C)c4ccccn4)c(=O)[nH]c3=O)cc(F)cc12,enzyme activity,inhibitor,,0.1 µM,inhibition,4.9%
Cn1cncc1[C@@](O)(COc1ccc(C#N)cc1-c1ccc(OC(F)(F)F)cc1)c1ccc(C#N)cc1,cell-free assay,,competition with immobilised ligand,1 µM,remaining binding,100%
CC(C)(C)c1cc(C=C(C#N)C#N)cc(Br)c1O,enzyme activity,inhibitor,,0.5 µM,remaining activity,98.8%
COc1ncccc1-c1cnn2ccc(N3CCN(C(=O)OC(C)C)CC3)nc12,binding,,competition with immobilised ligand,1 µM,remaining binding,100%
O=c1[nH]c2ccccc2n1C1CCN(Cc2ccc(-c3[nH]c4cc5ncnc5cc4nc3-c3ccccc3)cc2)CC1,cell-free assay,,,0.5 µM,remaining signal,104%
C#Cc1n[nH]c2c(-c3cn([C@@H](C)c4ccccc4)c(=O)[nH]c3=O)cc(F)cc12,enzyme activity,inhibitor,,0.1 µM,inhibition,4.1%
